The source made the active and inactive calls. No cut-off for these calls is given here.
Key:
[1] = Inhibition of IFN-gamma-induced NFkappaB activation in mouse RAW264.7 cells assessed as reduction in nitric oxide production after 18 hrs by DAN assay; format: cell-based; details: RAW264.7, 18 h
Summary of the method: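 Mouse RAW 264.7 macrophages stimulated with IFN-γ alongside compound; NF-κB-mediated NO output measured by the 2,3-diaminonaphthalene (DAN) nitrite assay.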

[2] = system: HeLa; assay: Cell cycle arrest in human HeLa cells assessed as accumulation at G2/M phase at 5 uM after 24 hrs by propidium iodide staining based flow cytometry (reference value: 15.7%); format: functional
Summary of the method: (§1)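 HeLa cells, 3×10^5/well, attached overnight, switched to serum-free medium for synchronisation, then DMSO or 5, 10, 20 µM for 24 h; cells fixed, PI-stained, G0/G1, S and G2/M fractions by flow cytometry; n = 3, mean ± SD.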

[3] = system: RAW264.7; assay: Inhibition of LPS-induced ERK phosphorylation in mouse RAW264.7 cells at 1 to 10 uM preincubated for 1 hr followed by LPS stimulation for 15 to 30 mins by Western blot method; format: cell-based
Summary of the method: (§2)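 RAW 264.7 cells, 3×10^6 per dish overnight, pretreated 1 h with 1, 5 or 10 µM, then LPS 100 ng/mL for 15 or 30 min; nuclear/cytoplasmic lysates (20–30 µg) run on 10% SDS-PAGE, immunoblotted for phospho/total proteins, GAPDH loading control, ECL, densitometry; three independent experiments.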

[4] = system: HeLa; assay: Cell cycle arrest in human HeLa cells assessed as accumulation at G0/G1 phase at 20 uM after 24 hrs by propidium iodide staining based flow cytometry (reference value: 49.4%); format: functional; summary of the method: as §1
[5] = target: Tyrosine-protein kinase SYK (Mus musculus) (UniProt P48025); assay: Inhibition of LPS-induced SYK phosphorylation in mouse RAW264.7 cells preincubated for 1 hr followed by LPS stimulation for 30 mins by Western blot method; format: cell-based; summary of the method: as §2
Tyrosine-protein kinase SYK (Mus musculus), sequence (P48025 whole entry, looked up): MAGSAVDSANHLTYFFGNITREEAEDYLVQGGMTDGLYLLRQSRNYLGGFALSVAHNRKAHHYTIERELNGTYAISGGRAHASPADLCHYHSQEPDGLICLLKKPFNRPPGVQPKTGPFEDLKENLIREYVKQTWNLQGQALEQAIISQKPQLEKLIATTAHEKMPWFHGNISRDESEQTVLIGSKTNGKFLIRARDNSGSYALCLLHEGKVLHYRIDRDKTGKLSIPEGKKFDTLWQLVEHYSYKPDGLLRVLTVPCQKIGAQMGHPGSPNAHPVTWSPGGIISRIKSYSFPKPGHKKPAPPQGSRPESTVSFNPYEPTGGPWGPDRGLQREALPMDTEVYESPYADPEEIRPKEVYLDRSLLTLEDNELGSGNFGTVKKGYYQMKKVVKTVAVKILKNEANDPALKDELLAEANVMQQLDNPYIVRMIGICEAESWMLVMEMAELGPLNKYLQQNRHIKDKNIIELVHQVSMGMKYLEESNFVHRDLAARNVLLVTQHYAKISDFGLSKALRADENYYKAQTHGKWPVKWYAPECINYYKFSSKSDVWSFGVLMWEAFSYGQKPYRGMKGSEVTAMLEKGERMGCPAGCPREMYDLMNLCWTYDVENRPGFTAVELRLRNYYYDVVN

[6] = target: T1, Toll-like receptor 7 (Homo sapiens) (UniProt Q9NYK1); assay: Antagonist activity at human TLR7 expressed in HEK293 cells assessed as decrease in R848-induced NF-kappaB activation-mediated SEAP production at 10^-9 to 10^-5 M after 24 hrs by Quanti-blue-based assay; format: cell-based
T1 sequence (whole entry): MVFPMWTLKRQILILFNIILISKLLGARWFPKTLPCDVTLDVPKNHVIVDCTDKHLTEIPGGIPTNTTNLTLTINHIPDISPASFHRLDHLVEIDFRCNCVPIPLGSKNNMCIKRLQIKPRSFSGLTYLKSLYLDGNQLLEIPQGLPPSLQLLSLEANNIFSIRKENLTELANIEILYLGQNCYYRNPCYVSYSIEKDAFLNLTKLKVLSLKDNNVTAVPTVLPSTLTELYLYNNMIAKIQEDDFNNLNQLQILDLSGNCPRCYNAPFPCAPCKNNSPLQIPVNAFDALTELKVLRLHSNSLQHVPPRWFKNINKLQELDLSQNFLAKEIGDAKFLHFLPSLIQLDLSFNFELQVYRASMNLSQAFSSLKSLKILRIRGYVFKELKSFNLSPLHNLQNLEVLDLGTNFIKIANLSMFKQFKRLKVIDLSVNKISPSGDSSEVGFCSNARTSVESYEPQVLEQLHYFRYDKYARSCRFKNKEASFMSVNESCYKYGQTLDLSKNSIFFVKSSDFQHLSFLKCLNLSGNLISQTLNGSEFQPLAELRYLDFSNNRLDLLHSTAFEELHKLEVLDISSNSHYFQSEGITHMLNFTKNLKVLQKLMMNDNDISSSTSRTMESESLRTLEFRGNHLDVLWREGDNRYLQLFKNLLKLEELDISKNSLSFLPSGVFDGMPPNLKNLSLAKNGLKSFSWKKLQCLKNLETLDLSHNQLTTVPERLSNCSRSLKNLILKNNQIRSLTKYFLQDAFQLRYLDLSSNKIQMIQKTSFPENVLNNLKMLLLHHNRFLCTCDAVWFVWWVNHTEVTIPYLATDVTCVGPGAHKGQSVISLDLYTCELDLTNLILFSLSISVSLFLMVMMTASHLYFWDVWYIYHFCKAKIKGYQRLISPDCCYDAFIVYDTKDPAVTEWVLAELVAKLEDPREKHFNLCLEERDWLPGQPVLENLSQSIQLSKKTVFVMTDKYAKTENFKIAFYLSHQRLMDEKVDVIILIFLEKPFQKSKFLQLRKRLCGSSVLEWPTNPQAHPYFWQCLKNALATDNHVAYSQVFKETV
Summary of the method: (§3)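 HEK293 cells stably carrying a human TLR plus an NF-κB-driven SEAP reporter, seeded 5×10^4/well for 24 h at 37 °C, then stimulated: Pam3CSK4 100 µg/mL (TLR1/2), Pam2CSK4 100 µg/mL, poly I:C 5 µg/mL (TLR3), LPS 20 ng/mL (TLR4), flagellin 100 ng/mL (TLR5), R848 1 µg/mL (TLR7, TLR8), CpG-ODN2006 1 µg/mL (TLR9). After 24 h with compound, supernatant mixed with QUANTI-Blue, 1 h 37 °C, OD 620 nm.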

[7] = target: Toll-like receptor 3 (Homo sapiens) (UniProt O15455); assay: Antagonist activity at human TLR3 expressed in HEK293 cells assessed as decrease in poly I:C-induced NF-kappaB activation-mediated SEAP production at 10^-9 to 10^-5 M after 24 hrs by Quanti-blue-based assay; format: cell-based; summary of the method: as §3
Toll-like receptor 3 (Homo sapiens), sequence (O15455 whole entry): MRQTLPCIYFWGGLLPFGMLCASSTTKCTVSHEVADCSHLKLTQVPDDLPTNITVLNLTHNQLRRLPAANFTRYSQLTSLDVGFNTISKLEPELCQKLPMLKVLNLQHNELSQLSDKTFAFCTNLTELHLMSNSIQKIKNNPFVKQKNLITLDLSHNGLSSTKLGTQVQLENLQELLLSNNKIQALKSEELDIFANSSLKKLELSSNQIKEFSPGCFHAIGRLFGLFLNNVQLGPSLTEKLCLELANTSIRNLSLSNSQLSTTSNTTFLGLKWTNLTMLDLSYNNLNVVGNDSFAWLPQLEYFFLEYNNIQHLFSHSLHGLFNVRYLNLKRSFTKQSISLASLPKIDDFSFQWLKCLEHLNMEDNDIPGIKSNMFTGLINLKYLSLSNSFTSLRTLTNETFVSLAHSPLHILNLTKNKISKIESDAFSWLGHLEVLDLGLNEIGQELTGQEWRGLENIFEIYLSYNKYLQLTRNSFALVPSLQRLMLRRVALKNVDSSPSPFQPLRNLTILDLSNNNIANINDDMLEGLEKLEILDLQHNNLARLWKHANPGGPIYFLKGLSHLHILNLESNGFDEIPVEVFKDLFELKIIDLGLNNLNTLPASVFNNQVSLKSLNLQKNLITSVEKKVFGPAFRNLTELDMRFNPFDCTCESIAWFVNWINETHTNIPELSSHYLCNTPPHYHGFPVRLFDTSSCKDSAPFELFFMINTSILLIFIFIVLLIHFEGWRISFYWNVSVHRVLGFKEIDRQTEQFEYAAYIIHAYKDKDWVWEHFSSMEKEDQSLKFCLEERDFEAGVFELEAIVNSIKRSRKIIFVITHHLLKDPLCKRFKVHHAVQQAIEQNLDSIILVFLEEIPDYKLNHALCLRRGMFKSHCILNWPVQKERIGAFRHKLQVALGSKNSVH

[8] = Inhibition of LPS-induced NFkappaB activation in mouse RAW264.7 cells assessed as reduction in nitric oxide production after 18 hrs by DAN assay; format: cell-based; details: RAW264.7, 18 h
Summary of the method: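 RAW 264.7 cells at 2×10^5 cells/mL, 24 h, medium refreshed, then LPS 100 ng/mL with or without graded compound for 18 h; nitrite in medium reacted with 2,3-diaminonaphthalene (0.05 mg/mL in 0.62 M HCl), 15 min in dark, as NO readout. n = 3, mean ± SD.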

[9] = target: Toll-like receptor 4 (Homo sapiens) (UniProt O00206); assay: Antagonist activity at human TLR4 expressed in HEK293 cells assessed as decrease in LPS-induced NF-kappaB activation-mediated SEAP production at 10^-9 to 10^-5 M after 24 hrs by Quanti-blue-based assay; format: cell-based; summary of the method: as §3
Toll-like receptor 4 (Homo sapiens), sequence (O00206 whole entry): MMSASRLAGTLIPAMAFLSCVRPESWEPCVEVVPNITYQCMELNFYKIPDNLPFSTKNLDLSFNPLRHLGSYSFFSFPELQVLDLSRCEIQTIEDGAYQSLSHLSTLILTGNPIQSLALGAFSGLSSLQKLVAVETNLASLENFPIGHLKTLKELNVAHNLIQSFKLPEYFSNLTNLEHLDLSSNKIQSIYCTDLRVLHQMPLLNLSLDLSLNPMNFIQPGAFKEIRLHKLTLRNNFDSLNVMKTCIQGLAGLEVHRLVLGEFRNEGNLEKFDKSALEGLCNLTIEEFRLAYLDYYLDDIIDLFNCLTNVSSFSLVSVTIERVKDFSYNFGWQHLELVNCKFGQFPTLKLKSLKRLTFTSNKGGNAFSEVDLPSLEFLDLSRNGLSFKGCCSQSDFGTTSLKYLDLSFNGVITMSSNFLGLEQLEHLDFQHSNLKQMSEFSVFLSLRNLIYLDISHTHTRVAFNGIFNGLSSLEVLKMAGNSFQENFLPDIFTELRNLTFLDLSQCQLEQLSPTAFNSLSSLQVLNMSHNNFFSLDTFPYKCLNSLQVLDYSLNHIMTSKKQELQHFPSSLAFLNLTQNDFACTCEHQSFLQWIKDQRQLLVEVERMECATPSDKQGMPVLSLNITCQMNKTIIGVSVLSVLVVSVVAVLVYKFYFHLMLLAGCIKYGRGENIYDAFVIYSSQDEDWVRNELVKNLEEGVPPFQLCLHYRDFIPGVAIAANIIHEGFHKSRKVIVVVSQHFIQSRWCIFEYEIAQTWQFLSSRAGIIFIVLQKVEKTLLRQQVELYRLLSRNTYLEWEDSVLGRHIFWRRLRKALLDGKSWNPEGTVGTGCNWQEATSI

[10] = system: RAW264.7; assay: Inhibition of LPS-induced JNK phosphorylation in mouse RAW264.7 cells at 1 to 10 uM preincubated for 1 hr followed by LPS stimulation for 15 to 30 mins by Western blot method; format: cell-based; summary of the method: as §2
[11] = system: RAW264.7; assay: Antiinflammatory activity in mouse RAW264.7 cells assessed as decrease in LPS-induced TNFalpha production preincubated for 30 mins followed by LPS stimulation measured after 18 hrs by ELISA; format: functional, cell-based
Summary of the method: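 RAW 264.7 cells, 1.5×10^6/well, 24 h, medium refreshed; pretreated with increasing compound 30 min, then LPS 100 ng/mL for 18 h; supernatant TNF-α quantified by sandwich ELISA against recombinant mouse standards.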

[12] = target: Tumor necrosis factor receptor superfamily member 1A (Homo sapiens, UniProt P19438); assay: Inhibition of TNFR in TLR null HEK-blue cells assessed as decrease in TNFalpha-stimulated NF-kappaB activation-mediated SEAP production after 24 hrs by Quanti-blue-based assay; format: cell-based
Tumor necrosis factor receptor superfamily member 1A, sequence (P19438 whole entry): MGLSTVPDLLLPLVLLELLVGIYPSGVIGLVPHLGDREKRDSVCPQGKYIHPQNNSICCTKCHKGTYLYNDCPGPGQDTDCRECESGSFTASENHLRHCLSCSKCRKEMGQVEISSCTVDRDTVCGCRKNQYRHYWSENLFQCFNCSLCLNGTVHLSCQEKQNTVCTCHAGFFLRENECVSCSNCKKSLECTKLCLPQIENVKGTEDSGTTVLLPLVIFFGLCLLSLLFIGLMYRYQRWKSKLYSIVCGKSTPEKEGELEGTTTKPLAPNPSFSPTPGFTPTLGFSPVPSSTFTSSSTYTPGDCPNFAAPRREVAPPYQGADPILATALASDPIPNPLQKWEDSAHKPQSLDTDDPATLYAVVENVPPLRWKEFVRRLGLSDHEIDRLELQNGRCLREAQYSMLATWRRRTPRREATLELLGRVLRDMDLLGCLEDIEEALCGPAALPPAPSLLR

IC50 [1]: 79 nM
inhibition [5]: Dose-dependent effect
inhibition [6]: Active
inhibition [7]: Active
IC50 [8]: 80 nM
inhibition [9]: Active
Structure (SMILES): O=C(NNC(=O)c1csc(-c2ccc(Cl)cc2Cl)n1)c1ccccn1
Activity [2]: 13.8%
inhibition [3]: inactive
Activity [4]: 67%
inhibition [10]: inactive
Activity [11]: Dose-dependent effect
IC50 [12]: 770 nM
